Assay outcomes (PubChem)
MEKK2 mut-MEK5: signal of MEK5 binding to mutant human MEKK2 PB1 domain | bead flow cytometry, Alexa488-MEK5 binding to MEKK2 mutant | 290,000 compounds, 0.35% hits | percent response, % at 10 µM | AID 1530; in the data active means percent response above about 24%, passing the limit was not always enough
T cruzi repl: blocks replication of Trypanosoma cruzi; AID 1885; inhibition, % (no concentration beside the values); T. cruzi beta-gal in NIH3T3, luminescence, 90 h; 300,000 compounds, 1.4% hits;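 active means mean inhibition across valid replicates above about 55%, limit read from the data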;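 further: signal also drops with host cell toxicity which is not excluded here; 0% = plate median of DMSO wells and 100% = zero luminescence signal; higher percent means less beta-gal luminescence so fewer parasites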
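Material: NIH/3T3 host cells with β-galactosidase reporter T. cruzi; Input: 5,000 host fibroblasts per well; Medium: DMEM, 2% fetal bovine serum; Compound: 50 nL DMSO compound solution per well; Schedule: 3 h host attachment, then at least 90 h co-culture; Detection: luminescent β-galactosidase signal after 60 min lysis.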
NS3 helicase inh: blocks Hepatitis C virus NS3 helicase unwinding; 290,000 compounds, 0.56% hits; NS3 helicase DNA unwinding, Cy5 molecular beacon fluorescence; inhibition, % at 10.9 µM;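 active means inhibition above the mean of all tested compounds plus 3 SD, set per campaign, cut at about 35% in these data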;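 further: 0% = DMSO wells and 100% = thioflavine S control wells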
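System: HCV NS3 helicase fragment; control set: DMSO and thioflavine S; technique: Cy5 fluorescence at 0 and 60 min, beacon hairpin quenching; reagent: beacon DNA duplex substrate plus ATP; replicates: singlicate; schedule: 1 h reaction at 25 °C, ATP-initiated; medium: MOPS buffer pH 6.5 with MgCl2, DTT, Tween20, BSA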
MEKK3 PB1 HTS: MEKK3-MEK5 PB1 interaction, increase or decrease. Q99759. bead-based flow cytometry, Alexa488-MEK5 binding to MEKK3; actives lie on both sides; 0 = blocked by unlabeled MEK5, 100 = vehicle. binding response (% of control), % at 10 µM. 290,000 compounds, 1.4% hits;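 active means binding response more than 3 SD above or below the average of its plate-row segment, actives on both sides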;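 further: Alexa488 bead fluorescence after subtracting the streptavidin-only scavenger bead signal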
Target sequence (Q99759 whole entry, looked up): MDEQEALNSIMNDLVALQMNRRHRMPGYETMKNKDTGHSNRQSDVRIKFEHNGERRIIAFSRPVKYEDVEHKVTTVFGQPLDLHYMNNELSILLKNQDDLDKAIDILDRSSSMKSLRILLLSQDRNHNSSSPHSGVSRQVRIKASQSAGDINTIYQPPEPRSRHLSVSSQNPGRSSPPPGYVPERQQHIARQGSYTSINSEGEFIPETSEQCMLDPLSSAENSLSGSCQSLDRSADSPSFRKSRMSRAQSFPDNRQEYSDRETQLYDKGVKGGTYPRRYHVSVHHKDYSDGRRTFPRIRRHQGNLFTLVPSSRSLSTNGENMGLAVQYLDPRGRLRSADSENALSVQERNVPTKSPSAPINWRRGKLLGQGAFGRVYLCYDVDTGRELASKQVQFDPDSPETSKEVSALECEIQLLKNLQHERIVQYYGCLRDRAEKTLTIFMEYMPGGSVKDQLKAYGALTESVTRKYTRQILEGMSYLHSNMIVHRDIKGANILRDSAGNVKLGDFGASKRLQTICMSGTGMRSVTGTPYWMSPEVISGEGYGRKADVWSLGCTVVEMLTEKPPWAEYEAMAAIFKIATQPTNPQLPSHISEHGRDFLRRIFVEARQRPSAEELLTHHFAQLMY
FID counter: counter-screen for HCV NS3 helicase inhibitors: DNA intercalator displacement. DNA fluorescent intercalator displacement, fluorescence. inhibition, % at 7.9 µM. 290,000 compounds, 0.17% hits; in the data active means inhibition above about 37%;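 further: 0% = vehicle and 100% = reference compound; higher means more ethidium bromide displaced from hairpin DNA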
MEKK2 WT-MEK5: raises or lowers MEK5 binding to wildtype human MEKK2 PB1 domain | Q9Y2U5 | bead flow cytometry, Alexa488-MEK5 binding to MEKK2 WT; actives lie on both sides | binding response (% of control), % at 10 µM | 290,000 compounds, 1.1% hits | AID 1531; in the data active means binding response below about 67% or above about 130%
The depositor's hits bear a star; nt = no result given; [ ] = dose if it differs, or a comment. Sampled rows, rich in hits. Any-hit rate of the full collection: about 4.1%.

SMILES	MEKK2 mut-MEK5	T cruzi repl	NS3 helicase inh	MEKK3 PB1 HTS	FID counter	MEKK2 WT-MEK5
Nn1c(SCC(=O)N2CCCC2=O)nnc1-c1cccs1	nt	-5	nt	nt	nt	nt
O=C(CCCN1C(=O)c2cccc3cccc(c23)C1=O)N1CCN(c2ccccn2)CC1	0	-11	0	129*	-9	109
Cc1ccc(Cl)cc1N1CCN(S(=O)(=O)c2ccc3c(c2)CC(=O)N3C)CC1	-8	21	-10	99	-45	99
COc1ccc(C(CCNC(C)c2ccccc2)C(C)C)cc1 (configuration not stated)	10	43	-45	103	20	118
COc1ccc(N2CCc3c(C)nc4c(OC)cc(OC)cc4c32)c(OC)c1	nt	58*	-9	nt	5	nt
O=C(COC(=O)/C=C/c1ccc(F)cc1)Nc1ccccc1-c1ccccc1	-2	-14	-7	69*[inhibitor]	-5	96
CC(C)c1ccc(C(=O)NCCCN(C)C)cc1	-2	60*	5	100	0	101
O=C(c1cc(-c2ccccc2)nc2ccccc12)N1CCN(c2ccccn2)CC1	3	16	-10	115	-29	106
CCc1nnc(NS(=O)(=O)c2ccc(NC(=O)c3ccc(Cl)cc3)cc2)s1	3	-5	-1	103	-29	100
c1ccc(N/N=C2\CCCc3ccccc32)nc1	2	8	1	101	7	99
Cc1cccc(C)c1OCc1nc2ccccc2c(=O)n1/N=C/c1c[nH]c2ccccc12	4	69*	-19	100	-8	96
CCOc1ccc(CC(=O)N2CCN=C2SCc2ccc([N+](=O)[O-])cc2)cc1	0	6	14	106	4	102
O=C(N/N=C/C(Br)=C/c1ccccc1)c1cccs1	-11	4	-3	93	-8	81
CCC(=O)NC(=S)Nc1ccc(NC(=S)NC(=O)c2ccccc2)cc1	-6	61*	8	100	-2	99
O=S(=O)(/C=C/c1cccc(Br)c1)N1CCOCC1	0	3	3	103	-7	104
O=C(Nc1ccc(Cl)c(Cl)c1)OCc1cccnc1	5	65*	-1	108	3	117
COc1cccc(NC(=O)c2ccccc2NS(C)(=O)=O)c1	-3	0	0	101	94*	99
COc1ccc2cc3cc(C(=O)NCCCN4CCOCC4)oc3nc2c1	5	58*	7	106	23	111
Cc1csc(Nc2nc(N)c(C(=O)Nc3cc(Cl)ccc3F)o2)n1	7	4	-10	98	-9	104
c1ccc(N(c2ccccc2)c2nc(N3CCCC3)nc(-n3ccnc3)n2)cc1	nt	57*	9	nt	-5	nt
COc1ccccc1/C=N/NC(=O)CNC(=O)c1ccc(S(=O)(=O)N2CCCC2)cc1	-2	-9	-8	103	-10	101
Cc1cc(-c2ccc(C)c(S(=O)(=O)NCC3CCN(Cc4ccccc4F)CC3)c2)on1	4	16	-46	102	20	109
COc1cccc(C(=O)NC(=S)Nc2ccc3c4c(cccc24)CC3)c1	11	-39	-3	107	-3	108
O=[N+]([O-])c1nn(-c2ccc3c(c2)OCCO3)n(O)c1=NCCCO	2	77*	-4	100	-3	106
Cc1cc(C)c2nc(-c3ccncc3)cc(C(=O)N3CCN(Cc4ccccc4Cl)CC3)c2c1	9	61*	-34	103	-26	99
Cc1ccc(NC(=S)/N=C(\N)Nc2nc(C)c3cc(C)c(C)cc3n2)cc1C	-1	61*	-9	114	-1	107
O=C(CCl)N=c1sccn1Cc1ccccc1Cl	-21	61*	1	86	-4	90
O=S(=O)(c1ccc2ccccc2c1)n1cccn1	7	1	10	103	1	106
